From ChEMBL document CHEMBL2057142, “Discovery and optimization of novel fatty acid transport protein 1 (FATP1) inhibitors” (Bioorg Med Chem Lett, 2012)

Columns and labels:
[1] = molecular target: Long-chain fatty acid transport protein 1 (Homo sapiens, UniProt Q6PCB7); experiment: Inhibition of human recombinant FATP1 acyl-coA synthetase activity using [14C]oleic acid as substrate
[2] = molecular target: Long-chain fatty acid transport protein 1 (Mus musculus, UniProt Q60714); experiment: Inhibition of mouse recombinant FATP1 acyl-coA synthetase activity using [14C]oleic acid as substrate
[3] = Oral bioavailability in rat at 10 mg/kg; assay type: ADME, organism-based; details: in vivo
Summary of the method: (§1)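 Rats dosed orally at 10 mg/kg in DMA/PG/(20% HPβCD in saline) 10:10:80; plasma levels measured, values averaged from two rats.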

[4] = (§2) Tmax in rat at 10 mg/kg, po; assay type: ADME, organism-based; parameters: dose 10 mg/kg, route oral; details: in vivo; summary of the method: as §1
[5] = Clearance in rat at 1 mg/kg, iv; assay type: ADME, organism-based; parameters: dose 1 mg/kg, route intravenous; details: in vivo
Summary of the method: (§3)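 Intravenous dosing to rats at 1 mg/kg in DMA/PG/(20% HPβCD in saline) 10:10:80; plasma pharmacokinetic parameters averaged from two rats.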

[6] = Volume of distribution in rat at 1 mg/kg, iv; assay type: ADME, organism-based; parameters: dose 1 mg/kg, route intravenous; details: in vivo; summary of the method: as §3
[7] = (§4) Cmax in rat at 10 mg/kg, po; assay type: ADME, organism-based; parameters: dose 10 mg/kg, route oral; details: in vivo; summary of the method: as §1
[8] = (§5) Half life in rat at 1 mg/kg, iv; assay type: ADME, organism-based; parameters: dose 1 mg/kg, route intravenous; details: in vivo; summary of the method: as §3
[9] = (§6) AUC in rat at 10 mg/kg, po; assay type: ADME, organism-based, Plasma; parameters: dose 10 mg/kg, route oral; details: plasma; summary of the method: as §1
[10] = Metabolic stability in rat blood assessed as compound remaining after 2 hrs; assay type: ADME, tissue-based; details: read-out: Stability
Summary of the method: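 Test compound incubated with rat blood for 2 h; parent compound remaining (%) measured.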

[11] = molecular target: Long-chain fatty acid transport protein 1 (Mus musculus) (UniProt Q60714); experiment: Inhibition of mouse recombinant FATP1 acyl-coA synthetase activity using [14C]oleic acid as substrate at 10 uM
Summary of the method: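 Same radiometric acyl-CoA synthetase assay with 10 μM [1-¹⁴C] oleic acid, 0.5 mM ATP, 0.5 mM CoA, 5 mM MgCl₂ in Tris-HCl pH 7.4 buffer with Triton X-100 and DTT; test compound at 10 μM, read-out as percent inhibition of ACS activity.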

Rattus norvegicus [12] = experiment: as §2; assay type: ADME, organism-based; parameters: dose 10 mg/kg, route oral; details: in vivo, BLD = below limit of detection; summary of the method: as §1
Rattus norvegicus [13] = experiment: as §4; assay type: ADME, organism-based; parameters: dose 10 mg/kg, route oral; details: in vivo, BLD = below limit of detection; summary of the method: as §1
Rattus norvegicus [14] = experiment: as §5; assay type: ADME, organism-based; parameters: dose 1 mg/kg, route intravenous; details: in vivo, BLD = below limit of detection; summary of the method: as §3
Rattus norvegicus [15] = experiment: as §6; assay type: ADME, organism-based, Plasma; parameters: dose 10 mg/kg, route oral; details: in vivo, BLD = below limit of detection; summary of the method: as §1
Blood = experiment: Drug metabolism in rat blood assessed as 1-(2-((4-ethyl-5-((phenylamino)methyl)-4H-1,2,4-triazol-3-ylthio)methyl)benzo[d]oxazol-5-yl)propan-1-ol formation; assay type: ADME, tissue-based
Mus musculus [16] = experiment: Drug metabolism in iv dosed mouse assessed as 2-(4-ethyl-5-((phenylamino)methyl)-4H-1,2,4-triazol-3-ylthio)acetic acid formation after 5 mins by LC/MS/MS analysis; assay type: ADME, organism-based; details: in vivo
Summary of the method: (§7)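 Compound dosed intravenously to mouse; blood sampled at 5 min and metabolites identified by LC–MS/MS analysis.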

Mus musculus [17] = experiment: Drug metabolism in iv dosed mouse assessed as 2-(4-ethyl-5-((phenylamino)methyl)-4H-1,2,4-triazol-3-ylthio)-N-(4-(1-hydroxypropyl)phenyl)acetamide formation after 5 mins by LC/MS/MS analysis; assay type: ADME, organism-based; details: in vivo; summary of the method: as §7

Long-chain fatty acid transport protein 1 (Homo sapiens, UniProt Q6PCB7), sequence (Q6PCB7 whole entry): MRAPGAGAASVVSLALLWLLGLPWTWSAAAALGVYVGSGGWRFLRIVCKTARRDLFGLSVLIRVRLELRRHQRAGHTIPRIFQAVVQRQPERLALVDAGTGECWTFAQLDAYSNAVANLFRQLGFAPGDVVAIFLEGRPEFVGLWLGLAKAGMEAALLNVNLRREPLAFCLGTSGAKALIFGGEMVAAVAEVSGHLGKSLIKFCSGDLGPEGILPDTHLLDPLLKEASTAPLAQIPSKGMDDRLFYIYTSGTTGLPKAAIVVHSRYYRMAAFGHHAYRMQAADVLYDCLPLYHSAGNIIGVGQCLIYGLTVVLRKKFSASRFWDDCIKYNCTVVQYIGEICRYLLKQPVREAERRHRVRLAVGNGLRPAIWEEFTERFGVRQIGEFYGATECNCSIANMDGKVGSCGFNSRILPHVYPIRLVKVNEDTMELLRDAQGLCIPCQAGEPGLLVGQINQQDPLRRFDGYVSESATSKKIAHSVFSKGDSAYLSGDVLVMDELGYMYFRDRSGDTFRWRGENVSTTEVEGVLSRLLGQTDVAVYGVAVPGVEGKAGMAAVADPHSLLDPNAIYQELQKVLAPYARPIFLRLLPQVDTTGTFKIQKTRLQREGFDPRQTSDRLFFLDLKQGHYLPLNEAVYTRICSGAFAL
Long-chain fatty acid transport protein 1 (Mus musculus, UniProt Q60714), sequence (Q60714 whole entry): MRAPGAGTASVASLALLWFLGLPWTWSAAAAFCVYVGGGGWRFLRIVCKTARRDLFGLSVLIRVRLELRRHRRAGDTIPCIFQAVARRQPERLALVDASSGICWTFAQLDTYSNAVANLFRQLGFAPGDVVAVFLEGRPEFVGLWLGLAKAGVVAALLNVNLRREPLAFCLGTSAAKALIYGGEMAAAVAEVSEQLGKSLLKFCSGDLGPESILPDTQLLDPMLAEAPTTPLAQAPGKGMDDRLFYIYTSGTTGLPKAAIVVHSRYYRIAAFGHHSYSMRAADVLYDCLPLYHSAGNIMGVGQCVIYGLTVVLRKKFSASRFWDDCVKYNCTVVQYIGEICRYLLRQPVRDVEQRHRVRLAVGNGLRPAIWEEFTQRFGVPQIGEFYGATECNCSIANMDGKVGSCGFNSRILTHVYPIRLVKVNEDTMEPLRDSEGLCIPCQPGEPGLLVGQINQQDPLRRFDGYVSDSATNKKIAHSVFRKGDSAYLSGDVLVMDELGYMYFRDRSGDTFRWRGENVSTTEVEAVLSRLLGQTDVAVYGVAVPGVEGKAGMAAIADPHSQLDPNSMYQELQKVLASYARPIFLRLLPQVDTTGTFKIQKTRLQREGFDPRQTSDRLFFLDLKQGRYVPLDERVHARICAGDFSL
Long-chain fatty acid transport protein 1 (Mus musculus), sequence (Q60714 whole entry, looked up): as the sequence (Q60714 whole entry) above

`CCOC(=O)c1ccc2c(c1)CCN2C(=O)CSc1nnc(CNc2ccccc2)n1CC` gave an IC50 [1] of over 1000 nM and an IC50 [2] of over 10000 nM.

Work on `CCn1c(CNc2ccccc2)nnc1SCc1nc2cc(C(F)(F)F)ccc2o1` yielded an IC50 [1] of 360 nM, a bioavailability [3] of 9.2% and a Tmax [4] of 19.8 min. It also gave a clearance [5] of 56 mL/min/kg, a Vd [6] of 1.86 L/kg and a Cmax [7] of 220 ng/mL. The half-life [8] was 73.8 min, the AUC [9] was 280 ng·h/mL and the IC50 [2] was 360 nM.

With `CCn1c(CNc2ccccc2)nnc1SCc1nc2cc(F)ccc2o1` the IC50 [1] was over 1000 nM and the IC50 [2] was 7800 nM.

In the case of `CCC(=O)c1ccc(N(CC)C(=O)CSc2nnc(CNc3ccccc3)n2CC)cc1`, the IC50 [1] is reported as over 1000 nM and the IC50 [2] is reported as over 10000 nM.

With `CCn1c(CNc2ccccc2)nnc1SCc1nc2cc(Cl)ccc2o1` the IC50 [1] was over 1000 nM, the remaining at 2 h [10] was 92% and the IC50 [2] was 2300 nM.

Compound `CCn1c(CNc2ccccc2)nnc1SCc1nc2cc(OC(F)(F)F)ccc2o1` has an IC50 [1] of 100 nM, a remaining at 2 h [10] of 100% and a bioavailability [3] of 5.4%. It also gave a Tmax [4] of 19.8 min, a clearance [5] of 52 mL/min/kg and a Vd [6] of 1.73 L/kg. It also gave a Cmax [7] of 190 ng/mL, a half-life [8] of 61.2 min and an AUC [9] of 200 ng·h/mL. The IC50 [2] was 91 nM.

Work on `CCC(=O)c1ccc(NC(=O)CSc2nnc(CNc3ccccc3)n2CC)cn1` yielded an IC50 [1] of 400 nM and an IC50 [2] of 1500 nM.

Work on `C=CCn1c(CNc2ccccc2)nnc1SCC(=O)Nc1ccc(OC)cc1` yielded an IC50 [1] of 6600 nM and an IC50 [2] of over 10000 nM.

`CCn1c(CNc2ccccc2)nnc1SCC(=O)Nc1ccc(Cl)cc1` gave an IC50 [1] of over 1000 nM and an IC50 [2] of over 10000 nM.

`CCn1c(CNc2ccccc2)nnc1SCC(=O)Nc1ccc(C#N)cc1` showed an IC50 [1] of over 1000 nM and an IC50 [2] of 5100 nM.

Compound `CCn1c(CNc2ccccc2)nnc1SCC(=O)Nc1ccc(S(C)(=O)=O)cc1` has an IC50 [1] of over 1000 nM and an IC50 [2] of over 10000 nM.

In the case of `CCOC(=O)c1ccc(NC(=O)CSc2nnc(CNc3ccccc3)n2CC)cc1`, the IC50 [1] is reported as 330 nM and the IC50 [2] is reported as 1100 nM.

Work on `CCC(=O)c1ccc2nc(CSc3nnc(CNc4ccccc4)n3CC)oc2c1` yielded an IC50 [1] of 900 nM, a remaining at 2 h [10] of 35% and an IC50 [2] of 1200 nM.

In the case of `CCC(O)c1ccc2oc(CSc3nnc(CNc4ccccc4)n3CC)nc2c1` (stereo not drawn), the IC50 [1] is reported as over 1000 nM, the remaining at 2 h [10] is reported as 80% and the IC50 [2] is reported as 3700 nM.

`CCOC(=O)c1ccc(NC(=O)CSc2nnc(CSCc3ccccc3)n2CC)cc1` showed an IC50 [1] of 7600 nM and an IC50 [2] of over 10000 nM.

With `CCn1c(CNc2ccccc2)nnc1SCC(=O)Nc1ccc(C(=O)OC)cc1` the IC50 [1] was 540 nM and the inhibition [11] was 56%.

Compound `CCOC(=O)c1cccc(NC(=O)CSc2nnc(CNc3ccccc3)n2CC)c1` has an IC50 [1] of over 1000 nM and an IC50 [2] of 2900 nM.

For `CCn1c(CNc2ccccc2)nnc1SCc1nc2ccc(Cl)cc2o1`, the IC50 [1] was over 1000 nM and the IC50 [2] was 5400 nM.

Work on `CCn1c(CNc2ccccc2)nnc1SCc1nc2cc(C(=O)C(C)C)ccc2o1` yielded an IC50 [1] of 600 nM, a remaining at 2 h [10] of 42% and an IC50 [2] of 520 nM.

`CCNC(=O)c1ccc(NC(=O)CSc2nnc(CNc3ccccc3)n2CC)cc1` gave an IC50 [1] of over 1000 nM and an IC50 [2] of over 10000 nM.

`CCn1c(CNc2ccccc2)nnc1SCC(=O)Nc1ccc(OC)cc1` gave an IC50 [1] of over 1000 nM and an IC50 [2] of over 10000 nM.

For `CCn1c(CNc2ccccc2)nnc1SCc1nc2cc(OC)ccc2o1`, the IC50 [1] was over 1000 nM and the IC50 [2] was 2700 nM.

`CCn1nnc(-c2ccc(NC(=O)CSc3nnc(CNc4ccccc4)n3CC)cc2)n1` gave an IC50 [1] of over 1000 nM and an IC50 [2] of over 10000 nM.

Compound `CCn1c(CNc2ccccc2)nnc1SCc1nc2ccccc2o1` has an IC50 [1] of over 1000 nM and an IC50 [2] of over 10000 nM.

`CCn1c(CNc2ccccc2)nnc1SCC(=O)Nc1ccccc1` showed an IC50 [1] of over 1000 nM and an IC50 [2] of over 10000 nM.

Work on `CCc1ccc2oc(CSc3nnc(CNc4ccccc4)n3CC)nc2c1` yielded an IC50 [1] of over 1000 nM and an IC50 [2] of 1800 nM.

`CCn1c(CNc2ccccc2)nnc1SCC(=O)Nc1ccc(C(=O)NC)cc1` showed an IC50 [1] of over 1000 nM and an IC50 [2] of over 10000 nM.

In the case of `CCn1c(CNc2ccccc2)nnc1SCc1nc2cc(C)ccc2o1`, the IC50 [1] is reported as over 1000 nM and the IC50 [2] is reported as over 10000 nM.

In the case of `CCC(=O)c1ccc2oc(CSc3nnc(CNc4ccccc4)n3CC)nc2c1`, the IC50 [1] is reported as 190 nM, the remaining at 2 h [10] is reported as 8.9% and the Tmax (Rattus norvegicus [12]) is reported as “BLD”. The clearance [5] was 378 mL/min/kg, the Vd [6] was 2.69 L/kg and the Cmax (Rattus norvegicus [13]) was “BLD”. The t1/2 (Rattus norvegicus [14]) was “BLD”, the AUC (Rattus norvegicus [15]) was “BLD” and the Drug metabolism (Blood) was “Active”. It also gave an IC50 [2] of 360 nM.

Work on `CCC(=O)c1ccc(N(C)C(=O)CSc2nnc(CNc3ccccc3)n2CC)cc1` yielded an IC50 [1] of 580 nM, a remaining at 2 h [10] of 1.9% and an IC50 [2] of 2000 nM.

With `CCn1c(CNc2ccccc2)nnc1SCC(=O)Nc1ccc(C(=O)c2ccccc2)cc1` the IC50 [1] was over 1000 nM and the IC50 [2] was over 10000 nM.

For `CCn1c(CNc2ccccc2)nnc1SCC(=O)Nc1ccc(C(=O)O)cc1`, the IC50 [1] was over 1000 nM and the IC50 [2] was over 10000 nM.

With `CCC(=O)c1ccc(NC(=O)CSc2nnc(CNc3ccccc3)n2CC)cc1` the IC50 [1] was 400 nM, the remaining at 2 h [10] was 28% and the IC50 [2] was 1000 nM. For the same compound, the Drug metabolism (Mus musculus [16]) was “Active” and the Drug metabolism (Mus musculus [17]) was “Active”.

Work on `CCCC(=O)c1ccc(NC(=O)CSc2nnc(CNc3ccccc3)n2CC)cc1` yielded an IC50 [1] of 230 nM and an IC50 [2] of 1100 nM.

For `CCn1c(CNc2ccccc2)nnc1SCC(=O)Nc1ccc(C(C)=O)cc1`, the IC50 [1] was over 1000 nM and the inhibition [11] was 63%.

For `CCOC(=O)c1ccc2oc(CSc3nnc(CNc4ccccc4)n3CC)nc2c1`, the IC50 [1] was 680 nM, the remaining at 2 h [10] was 0% and the IC50 [2] was 840 nM.

`CCOC(=O)c1ccc2c(c1)CCCN2C(=O)CSc1nnc(CNc2ccccc2)n1CC` gave an IC50 [1] of over 1000 nM and an IC50 [2] of 2900 nM.

For `CC/C(=N/OC)c1ccc2oc(CSc3nnc(CNc4ccccc4)n3CC)nc2c1`, the IC50 [1] was over 1000 nM and the IC50 [2] was over 10000 nM.

Compound `CCC(=O)c1ccc2oc(CS(=O)(=O)c3nnc(CNc4ccccc4)n3CC)nc2c1` has an IC50 [1] of 1670 nM, a remaining at 2 h [10] of 44% and an IC50 [2] of 11900 nM.

For `CC/C(=N/O)c1ccc2oc(CSc3nnc(CNc4ccccc4)n3CC)nc2c1`, the IC50 [1] was 260 nM, the remaining at 2 h [10] was 100% and the IC50 [2] was 200 nM.

`CCn1c(CNc2ccccc2)nnc1SCC(=O)Nc1ccc(C(=O)N(C)C)cc1` showed an IC50 [1] of over 1000 nM and an IC50 [2] of over 10000 nM.

`CCn1c(CNc2ccccc2)nnc1SCC(=O)Nc1ccc(C(=O)OC(C)(C)C)cc1` showed an IC50 [1] of over 1000 nM and an IC50 [2] of over 10000 nM.
